The values below come from ChEMBL document CHEMBL1914372, “Synthesis and preliminary biological evaluation of novel N-(3-aryl-1,2,4-triazol-5-yl) cinnamamide derivatives as potential antimycobacterial agents: an operational Topliss Tree approach” (Bioorg Med Chem Lett, 2011).

Molecules are shown by their SMILES. Values after ≈ are worked out from the molar mass of the structure shown.

Data set [1] deals with Mycobacterium tuberculosis. The experiment in a line: Antimycobacterial activity against Mycobacterium tuberculosis H37Rv after 7 days by resazurin based microdilution assay. As to conditions: 168 h. In kind it is functional. The gist of the method: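 M. tuberculosis H37Rv in resazurin microtitre assay (REMA) with two-fold serial dilutions of compound; isoniazid as reference drug. MIC taken as lowest concentration giving complete inhibition, read visually by colour change (blue stays blue without growth, turns pink with growth).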

Data set [2] in a line: Cytotoxicity against african green monkey Vero C1008 cells after 72 hrs by MTT assay. The data set is classed as cell-based. The conditions noted are these: chlorocebus sabaeus. An outline of the steps:
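Mammalian VERO C1008 cells were exposed to the compounds in microtitre plates, viability was read by MTT assay, and CC50 values were determined.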

Molecule `O=C(/C=C/c1cccc([N+](=O)[O-])c1)Nc1nnc(-c2ccccc2)[nH]1` showed an MIC in data set [1] of 9.7 µM (≈ 3.25 µg/mL). The molecule further gave a CC50 at 72 h in data set [2] of 1990 µM.
On to `Nc1ccc(/C=C/C(=O)Nc2nnc(-c3ccccc3)[nH]2)cc1`, for which, in data set [1], the lowest concentration to inhibit growth (MIC) was 20.5 µM (≈ 6.26 µg/mL). This molecule also registered a CC50 at 72 h in data set [2] of 1910 µM.
Take `O=C(/C=C/c1ccc([N+](=O)[O-])s1)Nc1nnc(-c2ccccc2)[nH]1`: the MIC in data set [1] is 4.8 µM (≈ 1.64 µg/mL). In data set [2], this molecule gave a CC50 at 72 h of 1670 µM.
For `Cc1ccc(/C=C/C(=O)Nc2nnc(-c3ccccc3)[nH]2)cc1`, in data set [1], the MIC worked out at 82.2 µM (≈ 25 µg/mL). The molecule further registered a CC50 at 72 h in data set [2] of 1760 µM.
`O=C(/C=C/c1ccco1)Nc1nnc(-c2ccccc2)[nH]1`: in data set [1], the MIC was 11.6 µM (≈ 3.25 µg/mL). Besides, the CC50 at 72 h in data set [2] stood at 2180 µM.
For `O=C(/C=C/c1ccc(Cl)cc1)Nc1nnc(-c2ccccc2)[nH]1`, in that order: 92.6 µM (≈ 30.1 µg/mL) and 1620 µM.
For `O=C(/C=C/c1ccc2c(c1)COC2)Nc1nnc(-c2ccccc2)[nH]1`, in that order: 18.8 µM (≈ 6.25 µg/mL) and 1820 µM.
In turn, `O=C(/C=C/c1ccc(O)cc1)Nc1nnc(-c2ccccc2)[nH]1` returned an MIC in data set [1] of 40.8 µM (≈ 12.5 µg/mL). Further, the midpoint of cytotoxicity in data set [2], the CC50 at 72 h, lay at 1850 µM.
`C=C(C)COc1ccc(/C=C/C(=O)Nc2nnc(-c3ccccc3)[nH]2)cc1` gave an MIC in data set [1] of 9 µM (≈ 3.24 µg/mL). Also, it took 1420 µM to reach half-maximal cytotoxicity in data set [2] (CC50 at 72 h).
As to `COc1ccc(/C=C/C(=O)Nc2nnc(-c3ccccc3)[nH]2)cc1OC`, the MIC in data set [1] was determined as 4.6 µM (≈ 1.61 µg/mL). In data set [2], this molecule registered a CC50 at 72 h of 1210 µM.
In data set [1], `O=C(/C=C/c1cccc(Cl)c1)Nc1nnc(-c2ccccc2)[nH]1` yielded a minimal inhibitory concentration (MIC) of 38.6 µM (≈ 12.5 µg/mL). Further, the midpoint of cytotoxicity in data set [2], the CC50 at 72 h, lay at 1470 µM.
The molecule `O=C(/C=C/c1ccc(OC(F)(F)F)cc1)Nc1nnc(-c2ccccc2)[nH]1` gave an MIC in data set [1] of 8.6 µM (≈ 3.22 µg/mL). In data set [2], the CC50 at 72 h came to 1560 µM.
In data set [1], `NNC(=O)c1ccncc1` [ISONIAZID] registered an MIC of 1.8 µM (≈ 0.247 µg/mL). Further, it took 1460 µM to reach half-maximal cytotoxicity in data set [2] (CC50 at 72 h).
On to `COc1ccc(/C=C/C(=O)Nc2nnc(-c3ccccc3)[nH]2)cc1`, for which, in data set [1], 39.1 µM (≈ 12.5 µg/mL) was the least that counted as inhibitory (MIC). The same molecule showed a CC50 at 72 h in data set [2] of 1280 µM.
For `O=C(/C=C/c1ccccc1)Nc1nnc(-c2ccccc2)[nH]1`, in that order: 86.2 µM (≈ 25 µg/mL) and 1570 µM.
